# Results reported in ChEMBL document CHEMBL1148788 (J Med Chem, 2007).
# Values joined by “and” are separate entries in the source; they are usually repeats but may differ in a detail not shown here. Identical values can stand only once. Active and inactive are the calls of the source. The calls are words filed in the database; no cut-off is given here.
# Tests used:
# [1] = Displacement of [3H]methyllycaconitine from chimeric alpha-7nAChR D197A mutant/5HT3A receptor in tsA201 cells; format: cell-based, Homo sapiens
# In short: (§1)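 tsA-201 cells transiently transfected with 4 µg WT or mutant α7/5-HT3A chimera and assayed 2 days later. Membranes washed twice at 50000g in 50 mM Tris-HCl pH 7.2. Incubated with 0.5 nM [3H]MLA and compound for 2.5 h at room temperature with shaking; nonspecific binding with 5 mM (S)-nicotine. PEI-soaked GF/C filtration, scintillation counting. Ki derived; duplicate, 3–7 experiments.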
# [2] = test system: tsA201; assay: Displacement of [3H]methyllycaconitine from chimeric alpha-7nAChR W55A/Y195A mutant /5HT3A receptor in tsA201 cells; format: cell-based; conditions: Homo sapiens; in short: as §1
# [3] = Displacement of [3H]methyllycaconitine from chimeric alpha-7nAChR K145R mutant /5HT3A receptor in tsA201 cells; format: cell-based, Homo sapiens; in short: as §1
# [4] = Antagonist activity at human alpha7nAChR Y93A mutant co-expressed with human Ric3 in tsA201 cells by FMP assay; format: functional, cell-based
# [5] = Antagonist activity at human alpha7 nAChR W149Y mutant co-expressed with human Ric3 in tsA201 cells by FMP assay; format: functional, cell-based
# [6] = Antagonist activity at human alpha-7 nAChR Y188A mutant coexpressed with human Ric3 in tsA201 cells by FMP assay; format: functional, cell-based
# [7] = Antagonist activity at human alpha-7 nAChR Y195A mutant coexpressed with human Ric3 in tsA201 cells by FMP assay; format: functional, cell-based
# [8] = molecular target: T1, Neuronal acetylcholine receptor subunit alpha-7 (Homo sapiens, UniProt P36544); assay: Displacement of [3H]methyllycaconitine from human alpha-7 in tsA201 cells coexpressed with 5HT3A receptor; format: cell-based
# Target sequence in this assay (P36544 whole entry): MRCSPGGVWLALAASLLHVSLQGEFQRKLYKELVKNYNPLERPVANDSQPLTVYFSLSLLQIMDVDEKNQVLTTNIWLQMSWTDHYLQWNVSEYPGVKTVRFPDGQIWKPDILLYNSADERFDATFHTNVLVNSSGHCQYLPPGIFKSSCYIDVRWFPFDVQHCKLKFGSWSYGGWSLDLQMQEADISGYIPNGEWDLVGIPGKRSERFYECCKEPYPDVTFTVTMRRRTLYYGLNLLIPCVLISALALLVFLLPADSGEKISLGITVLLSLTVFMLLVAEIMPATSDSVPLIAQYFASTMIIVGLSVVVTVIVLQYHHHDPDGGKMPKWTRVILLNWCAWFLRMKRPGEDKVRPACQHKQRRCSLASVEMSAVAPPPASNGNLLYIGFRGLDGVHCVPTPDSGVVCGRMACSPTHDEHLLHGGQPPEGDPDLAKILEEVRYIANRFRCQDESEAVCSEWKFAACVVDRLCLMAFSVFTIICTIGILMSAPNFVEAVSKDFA
# [9] = molecular target: T1, Neuronal acetylcholine receptor subunit alpha-7; assay: Displacement of [3H]methyllycaconitine from alpha7 nAChR in tsA201 cells co-expressed with Ric3; format: cell-based
# Target sequence in this assay (P36544 whole entry): as above
# [10] = molecular target: T1, Neuronal acetylcholine receptor subunit alpha-7; assay: Antagonist activity at human alpha-7 nAChR in tsA201 cells coexpressed with Ric3 by FMP assay; format: functional, cell-based
# Target sequence in this assay (P36544 whole entry): as above
# [11] = molecular target: T1, Neuronal acetylcholine receptor subunit alpha-7; assay: Displacement of [3H]methyllycaconitine from chimeric alpha7nAChR/5HT3A in tsA201 cells; format: cell-based
# Target sequence in this assay (P36544 23-502 limits assumed): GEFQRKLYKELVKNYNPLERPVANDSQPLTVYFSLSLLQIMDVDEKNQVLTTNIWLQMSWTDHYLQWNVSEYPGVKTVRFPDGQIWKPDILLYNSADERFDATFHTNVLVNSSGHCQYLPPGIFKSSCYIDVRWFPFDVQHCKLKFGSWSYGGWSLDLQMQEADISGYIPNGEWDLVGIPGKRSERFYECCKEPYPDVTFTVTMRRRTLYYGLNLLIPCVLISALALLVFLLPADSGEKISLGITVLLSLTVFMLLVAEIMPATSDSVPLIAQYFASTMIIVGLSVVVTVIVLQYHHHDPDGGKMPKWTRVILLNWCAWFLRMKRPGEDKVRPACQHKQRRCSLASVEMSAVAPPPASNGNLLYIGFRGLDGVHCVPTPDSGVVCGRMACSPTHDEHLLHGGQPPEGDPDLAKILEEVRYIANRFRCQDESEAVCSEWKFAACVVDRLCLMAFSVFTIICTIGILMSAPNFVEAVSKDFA
# [12] = Displacement of [3H]methyllycaconitine from chimeric alpha-7nAChR W55A mutant /5HT3A receptor in tsA201 cells; format: cell-based, Homo sapiens; in short: as §1
# [13] = Displacement of [3H]methyllycaconitine from chimeric alpha7nAChR W55Y mutant/5HT3A receptor in tsA201 cells; format: cell-based, Homo sapiens; in short: as §1
# [14] = Displacement of [3H]methyllycaconitine from chimeric alpha7nAChR R79A mutant/5HT3A receptor R79A mutant in tsA201 cells; format: cell-based, Homo sapiens; in short: as §1
# [15] = test system: tsA201; assay: Displacement of [3H]methyllycaconitine from chimeric alpha-7nAChR Y93A mutant/5HT3A receptor in tsA201 cells; format: cell-based; conditions: Homo sapiens; in short: as §1
# [16] = Displacement of [3H]methyllycaconitine from chimeric alpha-7nAChR N107A mutant/5HT3A receptor in tsA201 cells; format: cell-based, Homo sapiens; in short: as §1
# [17] = Displacement of [3H]methyllycaconitine from chimeric alpha7nAChR K145A mutant/5HT3A receptor in tsA201 cells; format: cell-based, Homo sapiens; in short: as §1
# [18] = Displacement of [3H]methyllycaconitine from chimeric alpha-7nAChR S148A mutant /5HT3A receptor in tsA201 cells; format: cell-based, Homo sapiens; in short: as §1
# [19] = test system: tsA201; assay: Displacement of [3H]methyllycaconitine from chimeric alpha-7nAChR W149A mutant/5HT3A receptor in tsA201 cells; format: cell-based; conditions: Homo sapiens; in short: as §1
# [20] = test system: tsA201; assay: Displacement of [3H]methyllycaconitine from chimeric alpha-7nAChR W149Y mutant/5HT3A receptor W149Y mutant in tsA201 cells; format: cell-based; conditions: Homo sapiens; in short: as §1
# [21] = Displacement of [3H]methyllycaconitine from chimeric alpha-7nAChR S150A mutant/5HT3A receptor in tsA201 cells; format: cell-based, Homo sapiens; in short: as §1
# [22] = Displacement of [3H]methyllycaconitine from chimeric alpha-7nAChR Y168A mutant/5HT3A receptor in tsA201 cells; format: cell-based, Homo sapiens; in short: as §1
# [23] = test system: tsA201; assay: Displacement of [3H]methyllycaconitine from chimeric alpha-7nAChR Y188A mutant/5-HT3A receptor in tsA201 cells; format: cell-based; conditions: Homo sapiens; in short: as §1
# [24] = Displacement of [3H]methyllycaconitine from chimeric alpha7nAChR Y195A mutant/5HT3A receptor in tsA201 cells; format: cell-based, Homo sapiens; in short: as §1
# [25] = Displacement of [3H]methyllycaconitine from chimeric alpha-7nAChR Y195F mutant/5HT3A receptor in tsA201 cells; format: cell-based, Homo sapiens; in short: as §1
# [26] = molecular target: T1, Neuronal acetylcholine receptor subunit alpha-7
# Target sequence in this assay (P36544 whole entry): as the sequence (P36544 whole entry) above
# [27] = molecular target: Neuronal acetylcholine receptor; alpha4/beta2 (Rattus norvegicus, UniProt P09483+P12390); assay: Displacement of [3H]epibatidine from rat recombinant alpha-4-beta-2 nAChR in HEK293 cell line; format: cell-based
# [28] = molecular target: T2, Neuronal acetylcholine receptor; alpha3/beta4 (Rattus norvegicus, UniProt P04757+P12392); assay: Displacement of [3H]epibatidine from recombinant rat alpha-3-beta-4 nAChr in HEK293 cell line; format: cell-based
# [29] = molecular target: Neuronal acetylcholine receptor; alpha4/beta4 (Rattus norvegicus, UniProt P09483+P12392); assay: Displacement of [3H]epibatidine from recombinant rat alpha-4-beta-4 nAChr in HEK293 cell line; format: cell-based
# [30] = molecular target: T3, 5-hydroxytryptamine receptor 3A (Homo sapiens, UniProt P46098); assay: Displacement of [3H]GR65630 from human 5HT3A receptor in HEK293 cells; format: cell-based
# T3 sequence (P46098 whole entry): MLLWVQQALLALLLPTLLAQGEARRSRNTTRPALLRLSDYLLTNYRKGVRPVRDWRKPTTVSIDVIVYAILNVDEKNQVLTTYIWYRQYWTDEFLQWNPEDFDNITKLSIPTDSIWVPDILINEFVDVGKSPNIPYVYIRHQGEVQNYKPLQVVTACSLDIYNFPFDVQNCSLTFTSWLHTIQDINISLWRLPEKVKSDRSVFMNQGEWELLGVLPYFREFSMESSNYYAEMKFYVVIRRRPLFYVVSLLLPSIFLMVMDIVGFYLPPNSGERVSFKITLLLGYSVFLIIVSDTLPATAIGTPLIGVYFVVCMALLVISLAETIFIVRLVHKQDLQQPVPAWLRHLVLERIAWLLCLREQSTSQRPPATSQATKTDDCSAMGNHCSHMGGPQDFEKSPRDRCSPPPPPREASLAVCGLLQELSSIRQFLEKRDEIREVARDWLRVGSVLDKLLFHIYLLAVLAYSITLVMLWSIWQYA
# [31] = molecular target: T2, Neuronal acetylcholine receptor; alpha3/beta4; assay: Antagonist activity at rat alpha3beta4 nAChR expressed in HEK293 cells by FMP assay; format: functional, cell-based, Homo sapiens
# [32] = molecular target: T3, 5-hydroxytryptamine receptor 3A; assay: Antagonist activity at human 5HT3A receptor expressed in HEK293 cells by FMP assay; format: functional, cell-based
# [33] = cells; format: functional, cell-based; conditions: Homo sapiens, HEK293
# [34] = molecular target: T4, Glycine receptor subunit alpha-1 (Homo sapiens, UniProt P23415); assay: Antagonist activity at human glycine alpha-1 receptor in HEK293 cells by FMP assay; format: functional, cell-based
# T4 sequence (P23415 whole entry): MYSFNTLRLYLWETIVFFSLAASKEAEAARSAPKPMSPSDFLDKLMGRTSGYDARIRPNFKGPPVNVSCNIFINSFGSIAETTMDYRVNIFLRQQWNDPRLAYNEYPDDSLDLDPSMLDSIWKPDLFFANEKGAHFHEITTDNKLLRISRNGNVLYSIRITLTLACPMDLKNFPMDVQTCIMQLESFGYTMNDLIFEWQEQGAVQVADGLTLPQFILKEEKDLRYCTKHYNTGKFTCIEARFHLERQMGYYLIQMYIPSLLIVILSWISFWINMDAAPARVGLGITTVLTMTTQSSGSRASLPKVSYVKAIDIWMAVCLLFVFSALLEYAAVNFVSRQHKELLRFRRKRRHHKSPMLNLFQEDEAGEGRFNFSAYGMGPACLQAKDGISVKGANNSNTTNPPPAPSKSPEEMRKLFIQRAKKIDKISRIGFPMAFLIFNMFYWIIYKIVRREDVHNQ
# T2 sequence (P04757 whole entry): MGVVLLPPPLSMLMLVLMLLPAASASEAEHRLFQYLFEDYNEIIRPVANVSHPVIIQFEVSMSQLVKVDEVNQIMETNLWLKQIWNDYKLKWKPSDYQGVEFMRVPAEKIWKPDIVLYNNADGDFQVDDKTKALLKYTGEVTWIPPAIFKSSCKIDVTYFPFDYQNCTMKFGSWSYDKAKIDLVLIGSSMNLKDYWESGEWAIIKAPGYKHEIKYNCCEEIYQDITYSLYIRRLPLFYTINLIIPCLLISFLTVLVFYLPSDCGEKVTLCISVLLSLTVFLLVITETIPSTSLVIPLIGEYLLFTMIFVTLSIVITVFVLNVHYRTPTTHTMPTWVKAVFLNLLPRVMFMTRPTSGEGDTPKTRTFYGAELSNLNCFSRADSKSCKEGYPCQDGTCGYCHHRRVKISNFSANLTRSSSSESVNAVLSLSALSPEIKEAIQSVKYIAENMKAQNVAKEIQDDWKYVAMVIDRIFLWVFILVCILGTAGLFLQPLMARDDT
# T2 sequence (P12392 whole entry): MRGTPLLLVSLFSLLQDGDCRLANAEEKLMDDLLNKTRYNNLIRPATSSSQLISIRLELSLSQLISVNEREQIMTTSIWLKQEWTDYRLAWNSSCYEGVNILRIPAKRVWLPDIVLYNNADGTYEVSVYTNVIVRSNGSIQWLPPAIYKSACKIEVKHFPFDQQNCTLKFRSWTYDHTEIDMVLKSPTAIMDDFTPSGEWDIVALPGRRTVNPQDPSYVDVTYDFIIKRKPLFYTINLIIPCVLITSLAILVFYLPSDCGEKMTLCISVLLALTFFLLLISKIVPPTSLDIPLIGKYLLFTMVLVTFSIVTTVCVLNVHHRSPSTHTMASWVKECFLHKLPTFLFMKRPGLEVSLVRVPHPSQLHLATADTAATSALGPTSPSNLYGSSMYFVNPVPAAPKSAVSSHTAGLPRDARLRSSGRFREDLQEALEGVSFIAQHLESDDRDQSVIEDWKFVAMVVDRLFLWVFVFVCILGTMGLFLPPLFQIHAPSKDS
# Chain of Neuronal acetylcholine receptor; alpha4/beta4 (P09483 whole entry): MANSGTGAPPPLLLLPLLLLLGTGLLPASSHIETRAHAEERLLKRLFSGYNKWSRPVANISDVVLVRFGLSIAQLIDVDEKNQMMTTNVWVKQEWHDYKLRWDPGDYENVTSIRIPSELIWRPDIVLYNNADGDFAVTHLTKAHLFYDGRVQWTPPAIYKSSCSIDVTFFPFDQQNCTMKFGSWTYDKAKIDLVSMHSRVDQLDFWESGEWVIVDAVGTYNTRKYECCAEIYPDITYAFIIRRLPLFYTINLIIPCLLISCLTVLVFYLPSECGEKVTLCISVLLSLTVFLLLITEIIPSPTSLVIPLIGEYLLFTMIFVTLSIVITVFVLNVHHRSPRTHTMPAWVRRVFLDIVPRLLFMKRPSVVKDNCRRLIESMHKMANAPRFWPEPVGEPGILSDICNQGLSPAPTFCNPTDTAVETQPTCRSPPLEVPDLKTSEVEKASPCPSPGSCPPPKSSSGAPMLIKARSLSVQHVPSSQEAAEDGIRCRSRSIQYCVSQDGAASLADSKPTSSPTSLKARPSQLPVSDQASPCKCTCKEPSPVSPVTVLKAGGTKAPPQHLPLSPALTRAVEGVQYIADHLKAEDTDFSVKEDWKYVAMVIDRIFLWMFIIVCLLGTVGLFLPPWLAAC
# Chain of Neuronal acetylcholine receptor; alpha4/beta4 (P12392 whole entry): as the sequence (P12392 whole entry) above
# Chain of Neuronal acetylcholine receptor; alpha4/beta2 (P09483 whole entry): as the sequence (P09483 whole entry) above
# Chain of Neuronal acetylcholine receptor; alpha4/beta2 (P12390 whole entry): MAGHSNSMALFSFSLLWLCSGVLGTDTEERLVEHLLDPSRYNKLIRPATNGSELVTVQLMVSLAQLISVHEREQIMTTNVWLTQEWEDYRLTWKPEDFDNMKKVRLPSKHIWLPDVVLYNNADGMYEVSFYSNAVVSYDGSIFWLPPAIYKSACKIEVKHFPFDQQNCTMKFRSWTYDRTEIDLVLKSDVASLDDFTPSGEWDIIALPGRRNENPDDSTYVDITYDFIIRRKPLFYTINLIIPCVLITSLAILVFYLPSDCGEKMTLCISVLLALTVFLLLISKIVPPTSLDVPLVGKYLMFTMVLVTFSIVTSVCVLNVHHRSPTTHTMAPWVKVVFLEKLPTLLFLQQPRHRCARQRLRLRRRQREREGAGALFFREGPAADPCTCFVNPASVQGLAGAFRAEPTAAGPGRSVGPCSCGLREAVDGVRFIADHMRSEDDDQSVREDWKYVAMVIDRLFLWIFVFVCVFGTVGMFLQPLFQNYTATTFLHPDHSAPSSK
smiles,measurement,setting,value
CCN1C[C@]2(COC(=O)c3ccccc3N3C(=O)C[C@H](C)C3=O)CC[C@H](OC)[C@@]34[C@@H]5C[C@H]6[C@H](OC)[C@@H]5[C@](O)(C[C@@H]6OC)[C@](O)([C@@H](OC)[C@H]23)[C@@H]14 [METHYLLYCACONITINE],Ki,[1],5.5 nM
same,pKi,[1],8.26
same,Activity,[2],inactive
same,Ki,[3],4.3 nM
same,pKi,[3],8.37
same,IC50,[4]; read-out: IC50,10000 nM
same,IC50,[4]; read-out: pIC50 (converted),31600 nM
same,IC50,[5]; read-out: IC50,89 nM
same,IC50,[5]; read-out: pIC50 (converted),10000 nM
same,IC50,[6]; read-out: IC50,1800 nM
same,IC50,[6]; read-out: pIC50 (converted),1820 nM
same,IC50,[7]; read-out: IC50,320 nM
same,IC50,[7]; read-out: pIC50 (converted),324 nM
same,Ki,[8]; read-out: Ki,1.1 nM
same,Ki,[8]; read-out: pKi (converted),1 nM
same,Ki,[9]; read-out: Ki,6.1 nM
same,Ki,[9]; read-out: pKi (converted),6.31 nM
same,IC50,[10]; read-out: IC50,8.3 nM
same,IC50,[10]; read-out: pIC50 (converted),8.32 nM
same,Ki,[11],1.6 nM
same,pKi,[11],8.79
same,Ki,[12],24 nM
same,pKi,[12],7.62
same,Ki,[13],4.5 nM
same,pKi,[13],8.35
same,Ki,[14],3.5 nM
same,pKi,[14],8.45
same,Activity,[15],inactive
same,Ki,[16],3.2 nM
same,pKi,[16],8.42
same,Ki,[17],3.9 nM
same,pKi,[17],8.41
same,Ki,[18],2.5 nM
same,pKi,[18],8.6
same,Activity,[19],inactive
same,Activity,[20],inactive
same,Ki,[21],3.5 nM
same,pKi,[21],8.45
same,Ki,[22],1.9 nM
same,pKi,[22],8.71
same,Activity,[23],inactive
same,Ki,[24],13 nM
same,pKi,[24],7.89
same,Ki,[25],1.7 nM
same,pKi,[25],8.78
same,IC50,[26],8.3 nM and 8.32 nM
C[N+](C)(C)Cc1c2n(c3ccccc13)Cc1c(C[N+](C)(C)C)c3ccccc3n1C2.[I-].[I-],Ki,[1],6300 nM
same,pKi,[1],5.2
same,Activity,[2],inactive
same,Ki,[3],5200 nM
same,pKi,[3],5.28
same,Ki,[27],> 100000 nM
same,Ki,[27]; read-out: Ki,> 100000 nM
same,Ki,[28],> 100000 nM
same,pKi,[28]; hek293,< 4
same,Ki,[29],> 100000 nM
same,pKi,[29]; hek293,< 4
same,Ki,[8]; read-out: Ki,2400 nM
same,Ki,[8]; read-out: pKi (converted),2510 nM
same,Ki,[9]; read-out: Ki,1300 nM
same,Ki,[9]; read-out: pKi (converted),1260 nM
same,Ki,[30],> 100000 nM
same,pKi,[30]; hek293,< 4
same,IC50,[10]; read-out: IC50,30000 nM
same,IC50,[10]; read-out: pIC50 (converted),100000 nM
same,pIC50,[31]; hek293,< 4
same,IC50,[31]; read-out: IC50,> 100000 nM
same,pIC50,[32]; hek293,< 4
same,IC50,[32]; read-out: IC50,> 100000 nM
same,IC50,[33]; read-out: IC50,> 100000 nM
same,IC50,[33]; read-out: pIC50 (converted),> 100000 nM
same,IC50,[34],> 100000 nM
same,pIC50,[34]; hek293,< 4
same,Ki,[11],4420 nM
same,pKi,[11],5.35
same,Ki,[12],1100 nM
same,pKi,[12],5.94
same,Ki,[13],2400 nM
same,pKi,[13],5.61
same,Ki,[14],7600 nM
same,pKi,[14],5.12
same,Activity,[15],inactive
same,Ki,[16],15000 nM
same,pKi,[16],4.82
same,Ki,[17],7200 nM
same,pKi,[17],5.14
same,Ki,[18],430 nM
same,pKi,[18],6.37
same,Activity,[19],inactive
same,Activity,[20],inactive
same,Ki,[21],6000 nM
same,pKi,[21],5.22
same,Ki,[22],5100 nM
same,pKi,[22],5.29
same,Activity,[23],inactive
same,Ki,[24],22000 nM
same,pKi,[24],4.66
same,Ki,[25],8300 nM
same,pKi,[25],5.08
